Experimental findings from ChEMBL document CHEMBL4715702, “Overcoming multidrug resistance by targeting mitochondria with NO-donating doxorubicins” (Bioorg Med Chem, 2016) are described below.

Data set [1] relates to HT-29. As to the kind of experiment: Induction of apoptosis in doxorubicin-resistant human HT29 cells assessed as activation of caspase 9 using LEHD-AMC substrate at 5 uM incubated for 24 hrs by fluorescence based assay. It is filed as functional, cell-based. The procedure, abridged: (§1)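 Cells 24 h in 5 µmol/L compound or fresh medium, lysed in HEPES/KOH buffer pH 7.5. 20 µg lysate incubated 1 h at 37°C with 20 µmol/L LEHD-AMC (caspase 9) or DEVD-AMC (caspase 3) in HEPES/CHAPS/sucrose/DTT buffer pH 7.5. Stopped with ice-cold 0.1% TCA; AMC fluorescence ex 380/em 460 nm, converted to nmol AMC/µg protein via AMC standards. Triplicate.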

Data set [2] in a line: Prodrug release in human HT-29 cells assessed as increase in NO level by measuring nitrite release at 5 uM incubated for 24 hrs by spectrophotometric analysis. Format: ADME, cell-based. Particulars: ht-29, 24 h. The essentials:
(§2)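 After 24 h culture with 5 µmol/L compound, medium mixed 1:1 with Griess reagent, 10 min 37°C in dark, absorbance 540 nm. Cell-free blank subtracted; nitrite expressed as nmol/mg cell protein. HT29/dx maintained in 200 nmol/L DOXO. Triplicate, mean ± SD (n = 3).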

The nature of data set [3]: Prodrug release in doxorubicin-resistant human HT-29 cells assessed as increase in NO level by measuring plasma membrane associated MRP1/BCRP nitration mediated drug uptake at 5 uM incubated for 24 hrs by spectrofluorometric analysis. Format: ADME, cell membranes. The conditions noted are these: ht-29, 24 h. The procedure, abridged: (§3)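 Cells 24 h with 5 µmol/L compound; DOXO in whole-cell lysates measured fluorimetrically (ex 475/em 553 nm), cell-free blank subtracted, converted to nmol DOXO/mg protein by calibration curve. Triplicate, mean ± SD.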

The test system of data set [4] is HT-29. Put plainly: Cytotoxicity against human HT-29 cells assessed as LDH release at 5 uM incubated for 24 hrs. Format: functional, cell-based. The essentials:
(§4)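 Extracellular medium spun 12,000 × g 5 min; cells detached, sonicated in 82.3 mmol/L triethanolamine phosphate-HCl pH 7.6. LDH activity read in medium and lysate at 340 nm over 6 min, as µmol NADH oxidized/min/dish; extracellular LDH given as % of total dish activity. Compounds from DMSO stock, 5 µM final, 1% DMSO; controls 1% DMSO. Triplicate, mean ± SD.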
A general note: LDH leaks from cells whose membrane has failed.

Data set [5] is described as follows: Prodrug release in doxorubicin-resistant human HT-29 cells assessed as increase in NO level by measuring induction of P-glycoprotein nitration in plasma membrane at 5 uM incubated for 24 hrs by western blot analysis. Format: cell membranes, Cell membrane. The conditions noted are these: ht-29, 24 h. The procedure, abridged: (§5)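 Cells 24 h with 5 µmol/L compound. Plasma-membrane proteins isolated by surface biotinylation, 50 µg run on SDS-PAGE, probed for Pgp with pancadherin loading control; nitration detected by Western blot, peroxidase secondary and chemiluminescence. Representative of three experiments.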
In general terms: In western blotting, separated proteins are transferred to a membrane and probed.

The subject of data set [6] is HT-29. As to the kind of experiment: Induction of apoptosis in doxorubicin-resistant human HT29 cells assessed as activation of caspase 3 using DEVD-AMC substrate at 5 uM incubated for 24 hrs by fluorescence based assay. It is filed as functional, cell-based. The essentials: as §1
Data set [7] has as its system HT-29. Put plainly: Upregulation of iNOS protein expression in doxorubicin-resistant human HT-29 cells. It is filed as functional, cell-based. The procedure, abridged:
(§6)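 HT29 and HT29/dx cells incubated 24 h with compound or fresh medium; lysed in MLB buffer pH 7.5, sonicated, centrifuged 13,000 x g 10 min 4°C; iNOS detected in whole-cell lysate by Western blotting.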

Data set [8] in a line: Prodrug release in human HT-29 cells assessed as increase in NO level by measuring mitochondria associated MRP1/BCRP nitration mediated drug uptake at 5 uM incubated for 24 hrs by spectrofluorometric analysis. Format: ADME. The conditions noted are these: ht-29, 24 h. The procedure, abridged: (§7)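 Cells 24 h with 5 µmol/L compound; mitochondrial fractions isolated (porin check by immunoblot), DOXO measured fluorimetrically (ex 475/em 553 nm) with blank subtraction and calibration curve; expressed as nmol DOXO/mg mitochondrial protein. Triplicate, mean ± SD.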

Data set [9] has as its system HT-29. As to the kind of experiment: Upregulation of iNOS protein expression in human HT-29 cells. It is filed as functional, cell-based. The procedure, abridged: as §6
Data set [10] can be described thus: Prodrug release in doxorubicin-resistant human HT-29 cells assessed as increase in NO level by measuring mitochondria associated MRP1/BCRP nitration mediated drug uptake at 5 uM incubated for 24 hrs by spectrofluorometric analysis. It is filed as ADME. Particulars: ht-29, 24 h. The essentials:
as §7

Data set [11] relates to HT-29. As to the kind of experiment: Induction of apoptosis in human HT29 cells assessed as activation of caspase 3 using DEVD-AMC substrate at 5 uM incubated for 24 hrs by fluorescence based assay. It is filed as functional, cell-based. The essentials: as §1
Data set [12] can be described thus: Prodrug release in human HT-29 cells assessed as increase in NO level by measuring induction of P-glycoprotein nitration in plasma membrane at 5 uM incubated for 24 hrs by western blot analysis. Format: cell membranes, Cell membrane. Particulars: ht-29, 24 h. The procedure, abridged:
as §5

Data set [13] in a line: Prodrug release in doxorubicin-resistant human HT-29 cells assessed as increase in NO level by measuring nitrite release at 5 uM incubated for 24 hrs by spectrophotometric analysis. It is filed as ADME, cell-based. The conditions noted are these: ht-29, 24 h. The essentials: as §2
Data set [14] deals with HT-29. Put plainly: Induction of apoptosis in human HT29 cells assessed as activation of caspase 9 using LEHD-AMC substrate at 5 uM incubated for 24 hrs by fluorescence based assay. It is filed as functional, cell-based. The essentials: as §1
Data set [15] is described as follows: Prodrug release in human HT-29 cells assessed as increase in NO level by measuring plasma membrane associated MRP1/BCRP nitration mediated drug uptake at 5 uM incubated for 24 hrs by spectrofluorometric analysis. It is filed as ADME, cell membranes. Particulars: ht-29, 24 h. The procedure, abridged: as §3
Data set [16] has as its system HT-29. As to the kind of experiment: Cytotoxicity against doxorubicin-resistant human HT-29 cells assessed as LDH release at 5 uM incubated for 24 hrs. It is filed as functional, cell-based. The procedure, abridged:
as §4

Data set [17] is described as follows: Stability of the compound assessed as human serum esterase-mediated compound hydrolysis by measuring half life at 100 uM by RP-HPLC analysis. It is filed as ADME, cell-free. The procedure, abridged:
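Compound from 10 mM DMSO stock added to human male AB serum preheated to 37 °C, 100 µM final, incubated at 37 ± 0.5 °C. Aliquots deproteinized with acetonitrile/0.1% HCOOH, centrifuged, filtered. Parent and degradation products quantified by RP-HPLC (234 and 480 nm) against 1–100 µM calibration. At least triplicate.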

Another data set concerns H9c2. Put plainly: Cardiotoxicity against rat H9c2 cells assessed as LDH release at 5 uM incubated for 24 hrs. It is filed as toxicity, cell-based. Particulars: h9c2, 24 h. The essentials:
as §4

Data set [18] can be described thus: Prodrug release in doxrubicin-resistant human HT-29 cells assessed as increase in NO level by measuring induction of P-glycoprotein nitration in mitochondria at 5 uM incubated for 24 hrs by western blot analysis. The conditions noted are these: ht-29, 24 h. The procedure, abridged: (§8)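 Cells 24 h with 5 µmol/L compound. Mitochondrial extracts, 10 µg protein, run on SDS-PAGE and probed for Pgp, porin as loading control; nitration detected by Western blot with peroxidase secondary and chemiluminescence. Representative of three experiments.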

Data set [19] in a line: Prodrug release in human HT-29 cells assessed as increase in NO level by measuring induction of P-glycoprotein nitration in mitochondria at 5 uM incubated for 24 hrs by western blot analysis. Particulars: ht-29, 24 h. The essentials:
as §8

The source made the active and inactive calls. The calls are words filed in the database; no cut-off is given here.

As to `COc1cccc2c1C(=O)c1c(O)c3c(c(O)c1C2=O)C[C@@](O)(C(=O)COC(=O)c1ccc(CC(CO[N+](=O)[O-])O[N+](=O)[O-])cc1)C[C@@H]3O[C@H]1C[C@H](N)[C@H](O)[C@H](C)O1` (stereo not given in full), the outcome in the data set with HT-29 [1], in the data set with HT-29 [4], in the data set on HT-29 [6], with HT-29 [7], in the data set with HT-29 [9] and in the data set with HT-29 [11] was Active. Moreover, the result in the data set on HT-29 [14] and in the data set on HT-29 [16] was Active. Further, the Drug metabolism result in data set [2] and in [13] was “Metabolite_Detected” throughout. Further, the Drug uptake entry in data set [3], in [8], in data set [10] and in data set [15] was “Active” each time. For the same molecule, the Activity result in [5] is listed as “Not Active”; in [12], “Not Active”; with H9c2 it was “Non-Toxic”. Moreover, the half-life at 100 µM in data set [17] was 16 h.
`COc1cccc2c1C(=O)c1c(O)c3c(c(O)c1C2=O)C[C@@](O)(C(=O)COC(=O)c1ccc(CCCO[N+](=O)[O-])cc1)C[C@@H]3O[C@H]1C[C@H](N)[C@H](O)[C@H](C)O1.Cl`: the result with HT-29 [1], with HT-29 [6], with HT-29 [11] and in the data set on HT-29 [14] was inactive. Also, the Drug metabolism entry in data set [2] and in data set [13] was “Metabolite_Detected” throughout. Also, the Drug uptake entry in data set [3] and in data set [15] was “Active” throughout. Also, the Activity result in data set [5], in data set [18], in data set [19] and in [12] was “Not Active” each time. Also, in [17], the half-life at 100 µM is 24.6 h.
Take `COc1cccc2c1C(=O)c1c(O)c3c(c(O)c1C2=O)C[C@@](O)(C(=O)COC(=O)CCCCCO[N+](=O)[O-])C[C@@H]3O[C@H]1C[C@H](N)[C@H](O)[C@H](C)O1.Cl`: the Drug metabolism entry in [2] and in data set [13] was “Metabolite_Detected” in each case. Moreover, the Drug uptake entry in data set [3] and in [15] was “Active” throughout. Besides, the Activity entry in data set [5] was “Not Active”. Further, the half-life at 100 µM in data set [17] was 4.9 h.
Turning to `COc1cccc2c1C(=O)c1c(O)c3c(c(O)c1C2=O)C[C@@](O)(C(=O)COC(=O)c1ccc(OCCCO[N+](=O)[O-])cc1)C[C@@H]3O[C@H]1C[C@H](N)[C@H](O)[C@H](C)O1.Cl`, the result in the data set on HT-29 [1], in the data set with HT-29 [6], in the data set on HT-29 [11] and in the data set on HT-29 [14] was inactive. Besides, the Drug metabolism result in [2] and in [13] was “Metabolite_Detected” each time. Also, the Drug uptake entry in data set [3] and in data set [15] was “Active” in each case. In addition, the Activity result in data set [5], in data set [18], in data set [19] and in data set [12] was “Not Active” each time. In addition, in data set [17], the half-life at 100 µM was 26.7 h.
In the case of `COc1cccc2c1C(=O)c1c(O)c3c(c(O)c1C2=O)C[C@@](O)(C(=O)COC(=O)c1ccc(OCC(CO[N+](=O)[O-])O[N+](=O)[O-])cc1)C[C@@H]3O[C@H]1C[C@H](N)[C@H](O)[C@H](C)O1.Cl` (stereo not given in full), the result in the data set with HT-29 [1], in the data set with HT-29 [6], in the data set with HT-29 [11] and in the data set on HT-29 [14] was inactive. Besides, the Drug metabolism entry in [2] and in data set [13] was “Metabolite_Detected” throughout. Besides, the Drug uptake result in data set [3] and in data set [15] was “Active” throughout. In addition, the Activity result in [5], in data set [18], in data set [19] and in data set [12] was “Not Active” throughout. The half-life at 100 µM in [17] is 34.7 h.
Consider `COc1cccc2c1C(=O)c1c(O)c3c(c(O)c1C2=O)C[C@@](O)(C(=O)COC(=O)CCCC(CO[N+](=O)[O-])O[N+](=O)[O-])C[C@@H]3O[C@H]1C[C@H](N)[C@H](O)[C@H](C)O1.Cl` (stereo not given in full), for which the outcome in the data set on HT-29 [1], in the data set with HT-29 [6], in the data set with HT-29 [11] and in the data set with HT-29 [14] was inactive. Besides, the Drug metabolism result in data set [2] and in [13] was “Metabolite_Detected” throughout. Further, the half-life at 100 µM in [17] is 6 h.
For `COc1cccc2c1C(=O)c1c(O)c3c(c(O)c1C2=O)C[C@@](O)(C(=O)COC(=O)c1ccc(C(=O)OCO/N=[N+](\[O-])N2CCCC2)cc1)C[C@@H]3O[C@H]1C[C@H](N)[C@H](O)[C@H](C)O1.Cl`, the result in the data set on HT-29 [1], in the data set on HT-29 [6], with HT-29 [11] and with HT-29 [14] was inactive. In addition, the Drug metabolism result in [2] and in [13] was “Metabolite_Detected” throughout. For the same molecule, the Activity result in [3], in [18] and in data set [19] was “Not Active” throughout. Moreover, the Drug uptake entry in [15] is given as “Not Active”. The half-life at 100 µM in data set [17] is 2.8 h.
Turning to `COc1cccc2c1C(=O)c1c(O)c3c(c(O)c1C2=O)C[C@@](O)(C(=O)CO)C[C@@H]3O[C@H]1C[C@H](N)[C@H](O)[C@H](C)O1` [DOXORUBICIN], in [2], the Drug metabolism result is recorded as “Metabolite_Detected”. The Drug uptake result was “Not Active” in [3], “Active” in data set [8], “Not Active” in data set [10] and “Active” in data set [15]. Further, in the data set with HT-29 [7], the result was inactive. For the same molecule, the result with HT-29 [9] was Active. Moreover, the Activity result is reported as “Not Active” in data set [12] and “Toxic” in the data set on H9c2.

As usually defined, the half-life is the time in which the quantity being followed falls by half.
